Values belong to the compound of their own block, whether it stands above or below them.
Legend:
[1] = test system: DU-145; test: Growth inhibition of human DU145 cells after 72 hrs by MTT assay; assay type: functional, cell-based; conditions: DU-145, 72 h
How it was run: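 Du145 human prostate carcinoma cells were screened by MTT cell-growth inhibition assay. IC50 values are means of three experiments.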

[2] = test system: IMR-90; test: Antiproliferative activity against human IMR90 cells after 72 hrs by MTT assay; assay type: cell-based; conditions: IMR-90, 72 h
[3] = test system: HT-1080; test: Antiproliferative activity against human HT1080 cells after 72 hrs by MTT assay; assay type: functional, cell-based; conditions: HT-1080, 72 h
[4] = test system: HT-29; test: Antiproliferative activity against human HT-29 cells after 72 hrs by MTT assay; assay type: functional, cell-based; conditions: HT-29, 72 h
[5] = Antiproliferative activity against human L78 cells after 72 hrs by MTT assay; assay type: functional, cell-based; conditions: L78, 72 h
[6] = test system: MOLT-4; test: Antiproliferative activity against human MOLT4 cells after 72 hrs by MTT assay; assay type: functional, cell-based; conditions: MOLT-4, 72 h
[7] = test system: OS-RC-2; test: Antiproliferative activity against human OS-RC2 cells after 72 hrs by MTT assay; assay type: functional, cell-based; conditions: OS-RC-2, 72 h
[8] = test system: SGC-7901; test: Antiproliferative activity against human SGC7901 cells after 72 hrs by MTT assay; assay type: functional, cell-based; conditions: SGC-7901, 72 h
[9] = test system: U-251; test: Antiproliferative activity against human U251 cells after 72 hrs by MTT assay; assay type: functional, cell-based; conditions: U-251, 72 h
[10] = test system: A549; test: Antiproliferative activity against human A549 cells after 72 hrs by MTT assay; assay type: functional, cell-based; conditions: A549, 72 h
[11] = test system: HeLa; test: Antiproliferative activity against human HeLa cells after 72 hrs by MTT assay; assay type: functional, cell-based
[12] = test system: HepG2; test: Antiproliferative activity against human HepG2 cells after 72 hrs by MTT assay; assay type: functional, cell-based; conditions: HepG2, 72 h
[13] = test system: KB; test: Antiproliferative activity against human KB cells after 72 hrs by MTT assay; assay type: functional, cell-based
[14] = test system: MCF7; test: Antiproliferative activity against human MCF7 cells after 72 hrs by MTT assay; assay type: functional, cell-based; conditions: MCF7, 72 h
[15] = test system: DU-145; test: Induction of apoptosis in human DU145 cells at 5 uM assessed as live cell level after 72 hrs by AnnexinV conjugated 7- AAD staining by flow cytometry; assay type: functional
How it was run: (§1)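 Du145 cells were treated for 72 h and stained with Annexin V conjugate plus 7-AAD. Flow cytometry read PS externalization and membrane integrity, scoring cells as live (double negative), early apoptotic, or late apoptotic/necrotic (double positive). Untreated cells served as the control.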

[16] = test system: DU-145; test: Induction of apoptosis in human DU145 cells at 5 uM assessed as early apoptosis level after 72 hrs by AnnexinV conjugated 7- AAD staining by flow cytometry; assay type: functional; how it was run: as §1
[17] = test system: DU-145; test: Induction of apoptosis in human DU145 cells at 5 uM assessed as late apoptosis/ necrotic cells level after 72 hrs by AnnexinV conjugated 7- AAD staining by flow cytometry; assay type: functional; how it was run: as §1
[18] = test system: DU-145; test: Induction of apoptosis in human DU145 cells at 5 uM assessed as dead cell level after 72 hrs by AnnexinV conjugated 7- AAD staining by flow cytometry; assay type: functional
How it was run: (§2)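 Du145 human prostate carcinoma cells exposed to compound for 72 h, then stained with Annexin V and 7-AAD and analysed by flow cytometry. Annexin V detects phosphatidylserine externalised to the outer membrane leaflet, and 7-AAD enters only membrane-compromised cells. Dead cells were those positive for both stains. Untreated cells served as control.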

[19] = test system: DU-145; test: Induction of apoptosis in human DU145 cells at 10 uM assessed as live cell level after 72 hrs by AnnexinV conjugated 7- AAD staining by flow cytometry; assay type: functional; how it was run: as §1
[20] = test system: DU-145; test: Induction of apoptosis in human DU145 cells at 10 uM assessed as early apoptosis level after 72 hrs by AnnexinV conjugated 7- AAD staining by flow cytometry; assay type: functional; how it was run: as §1
[21] = test system: DU-145; test: Induction of apoptosis in human DU145 cells at 10 uM assessed as late apoptosis/ necrotic cells level after 72 hrs by AnnexinV conjugated 7- AAD staining by flow cytometry; assay type: functional; how it was run: as §1
[22] = test system: DU-145; test: Induction of apoptosis in human DU145 cells at 10 uM assessed as dead cell level after 72 hrs by AnnexinV conjugated 7- AAD staining by flow cytometry; assay type: functional; how it was run: as §2

Structure (SMILES): COc1cc(N2CCN(C3=CC(=O)c4ccccc4C3=O)CC2)cc(OC)c1OC
IC50 [1]: 11.6 µM

Structure (SMILES): O=C1C=C(N2CCN(c3ccc(F)cc3)CC2)C(=O)c2c(O)cccc21
IC50 [1]: 8.4 µM

Structure (SMILES): COc1cc(OC)cc(N2CCN(C3=CC(=O)c4ccccc4C3=O)CC2)c1
IC50 [1]: 14.9 µM

Structure (SMILES): COc1cccc2c1C(=O)c1c(O)c3c(c(O)c1C2=O)C[C@@](O)(C(=O)CO)C[C@@H]3O[C@H]1C[C@H](N)[C@H](O)[C@H](C)O1 [DOXORUBICIN]
IC50 [2]: 1 µM
IC50 [3]: 0.1 µM
IC50 [4]: 1.3 µM
IC50 [5]: 2.4 µM
IC50 [6]: 0.002 µM
IC50 [7]: 5.4 µM
IC50 [8]: 0.9 µM
IC50 [9]: 0.6 µM

Structure (SMILES): O=C1C=C(N2CCC(c3ccc(Cl)cc3)CC2)C(=O)c2c(O)cccc21
IC50 [1]: 2.6 µM
IC50 [2]: > 50 µM
IC50 [10]: 17.2 µM
IC50 [11]: 18.2 µM
IC50 [12]: 5.4 µM
IC50 [3]: 22.4 µM
IC50 [4]: 6.9 µM
IC50 [13]: 14 µM
IC50 [5]: 40.6 µM
IC50 [14]: 20.5 µM
IC50 [6]: > 50 µM
IC50 [7]: 5.2 µM
IC50 [8]: > 50 µM
IC50 [9]: 6.1 µM
Activity [15]: 52.14%
Activity [16]: 7.22%
Activity [17]: 35.95%
Activity [18]: 4.69%
Activity [19]: 1.95%
Activity [20]: 8.88%
Activity [21]: 87.96%
Activity [22]: 1.21%

Structure (SMILES): COc1cccc(N2CCN(C3=CC(=O)c4ccccc4C3=O)CC2)c1
IC50 [1]: 15 µM

Structure (SMILES): O=C1C(O)=C([C@H]2CC[C@H](c3ccc(Cl)cc3)CC2)C(=O)c2ccccc21 [ATOVAQUONE]
IC50 [1]: 29.3 µM

Structure (SMILES): O=C1C=C(N2CCN(c3ccccc3Cl)CC2)C(=O)c2ccccc21
IC50 [1]: 2.9 µM
IC50 [2]: > 50 µM
IC50 [10]: 10.3 µM
IC50 [11]: 11.3 µM
IC50 [12]: 11.1 µM
IC50 [3]: 15.4 µM
IC50 [4]: 18.9 µM
IC50 [13]: 3.7 µM
IC50 [5]: 28.8 µM
IC50 [14]: 10.3 µM
IC50 [6]: > 50 µM
IC50 [7]: 8.9 µM
IC50 [8]: 41.8 µM
IC50 [9]: 30.8 µM
Activity [15]: 91.36%
Activity [16]: 1.01%
Activity [17]: 3.65%
Activity [18]: 3.99%
Activity [19]: 85.3%
Activity [20]: 1.89%
Activity [21]: 9.71%
Activity [22]: 3.1%

Structure (SMILES): O=C1C=C(N2CCN(c3ccc(F)cc3)CC2)C(=O)c2ccccc21
IC50 [1]: 11.7 µM

Structure (SMILES): Cc1ccccc1N1CCN(C2=CC(=O)c3cccc(O)c3C2=O)CC1
IC50 [1]: 2.3 µM
IC50 [2]: > 50 µM
IC50 [10]: 5.3 µM
IC50 [11]: 7.2 µM
IC50 [12]: 10.3 µM
IC50 [3]: 11 µM
IC50 [4]: 2.8 µM
IC50 [13]: 6.6 µM
IC50 [5]: 15.1 µM
IC50 [14]: 9.7 µM
IC50 [6]: > 50 µM
IC50 [7]: 4.4 µM
IC50 [8]: 5.3 µM
IC50 [9]: 10.2 µM
Activity [15]: 69.54%
Activity [16]: 3.89%
Activity [17]: 15.49%
Activity [18]: 11.08%
Activity [19]: 18.75%
Activity [20]: 18.28%
Activity [21]: 59.33%
Activity [22]: 3.64%

Results, then the compound that gave them:

IC50 [1]: 5.7 µM
Structure (SMILES): Cc1ccccc1N1CCN(C2=CC(=O)c3ccccc3C2=O)CC1

IC50 [1]: 6.1 µM
Structure (SMILES): Cc1ccccc1C1CCN(C2=CC(=O)c3ccccc3C2=O)CC1

IC50 [1]: 8.3 µM
Structure (SMILES): O=C1C=C(N2CCN(c3cccc(Cl)c3)CC2)C(=O)c2ccccc21

IC50 [1]: 8 µM
Structure (SMILES): COc1ccccc1N1CCN(C2=CC(=O)c3ccccc3C2=O)CC1

IC50 [1]: 6 µM
Structure (SMILES): O=C1C=C(N2CCC(c3ccccc3)CC2)C(=O)c2ccccc21

— ChEMBL document CHEMBL1782036, “Atovaquone derivatives as potent cytotoxic and apoptosis inducing agents” (Bioorg Med Chem Lett, 2009)
